The source made the active and inactive calls. No cut-off for these calls is given here.
Legend:
Mu-type opioid receptor [1] = target: T1, Mu-type opioid receptor (Homo sapiens, UniProt P35372); assay: Agonist activity at human mu opioid receptor expressed in CHO cells by [35S]GTPgammaS binding assay relative to control; type: functional, cell-based
In short: (§1)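 [35S]GTPγS binding (0.080 nM final) on membranes from CHO cells stably expressing human δ (10 μg), μ (7.5 μg) or κ (15 μg) receptors. Twelve compound concentrations were tested in 50 mM Tris-HCl pH 7.4 with 3 mM MgCl2, 0.2 mM EGTA, 3 μM GDP and 100 mM NaCl, for 60 min at 30 °C. Nonspecific binding was set with 10 μM GTPγS. Samples were filtered and counted. Emax was taken relative to basal (0%). Values are mean ± S.E.M., ≥3 experiments in triplicate.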

Mu-type opioid receptor [2] = target: T1, Mu-type opioid receptor; assay: Antagonist activity at human mu opioid receptor expressed in CHO cells assessed as inhibition of DAMGO-induced [35S]GTPgammaS binding relative to control; type: functional, cell-based
In short: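 Human μ-receptor CHO membranes (7.5 μg) were incubated with twelve compound concentrations plus 200 nM DAMGO and 0.080 nM [35S]GTPγS. Nonspecific binding was set with 10 μM GTPγS. Read by filtration and scintillation counting.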

[3] = target: T2, Kappa-type opioid receptor (Homo sapiens, UniProt P41145); assay: Agonist activity at human kappa opioid receptor expressed in CHO cells by [35S]GTPgammaS binding assay relative to control; type: functional, cell-based; in short: as §1
[4] = target: T2, Kappa-type opioid receptor; assay: Antagonist activity at human kappa opioid receptor expressed in CHO cells assessed as inhibition of […]-induced [35S]GTPgammaS binding relative to control; type: functional, cell-based
[5] = target: T3, Delta-type opioid receptor (Homo sapiens, UniProt P41143); assay: Antagonist activity at human delta opioid receptor expressed in CHO cells assessed as inhibition of […]-induced [35S]GTPgammaS binding relative to control; type: functional, cell-based
Homo sapiens [6] = species: Homo sapiens; assay: Selectivity ratio of Ki for human kappa opioid receptor to Ki for human mu opioid receptor
Homo sapiens [7] = species: Homo sapiens; assay: Selectivity ratio of Ki for human kappa opioid receptor to Ki for human delta opioid receptor
[8] = target: T2, Kappa-type opioid receptor; assay: Displacement of [3H]U69593 from human kappa opioid receptor expressed in CHO cells after 60 mins by scintillation counting; type: cell-based
[9] = target: T3, Delta-type opioid receptor; assay: Antagonist activity at human delta opioid receptor expressed in CHO cells assessed as inhibition of […]-induced [35S]GTPgammaS binding; type: functional, cell-based
Mu-type opioid receptor [10] = target: T1, Mu-type opioid receptor; assay: Displacement of [3H]DAMGO from human mu opioid receptor expressed in CHO cells after 60 mins by scintillation counting; type: cell-based
Homo sapiens [11] = species: Homo sapiens; assay: Selectivity ratio of Ki for human mu opioid receptor to Ki for human delta opioid receptor
Mu-type opioid receptor [12] = target: T1, Mu-type opioid receptor; assay: Antagonist activity at human mu opioid receptor expressed in CHO cells assessed as inhibition of DAMGO-induced [35S]GTPgammaS binding; type: functional, cell-based
[13] = target: T2, Kappa-type opioid receptor; assay: Antagonist activity at human kappa opioid receptor expressed in CHO cells assessed as inhibition of […]-induced [35S]GTPgammaS binding; type: functional, cell-based
[14] = target: T3, Delta-type opioid receptor; assay: Agonist activity at human delta opioid receptor expressed in CHO cells by [35S]GTPgammaS binding assay relative to control; type: functional, cell-based; in short: as §1
[15] = target: T3, Delta-type opioid receptor; assay: Displacement of [3H]naltrindole from human delta opioid receptor expressed in CHO cells after 3 hrs by scintillation counting; type: cell-based

T2 sequence (P41145 whole entry): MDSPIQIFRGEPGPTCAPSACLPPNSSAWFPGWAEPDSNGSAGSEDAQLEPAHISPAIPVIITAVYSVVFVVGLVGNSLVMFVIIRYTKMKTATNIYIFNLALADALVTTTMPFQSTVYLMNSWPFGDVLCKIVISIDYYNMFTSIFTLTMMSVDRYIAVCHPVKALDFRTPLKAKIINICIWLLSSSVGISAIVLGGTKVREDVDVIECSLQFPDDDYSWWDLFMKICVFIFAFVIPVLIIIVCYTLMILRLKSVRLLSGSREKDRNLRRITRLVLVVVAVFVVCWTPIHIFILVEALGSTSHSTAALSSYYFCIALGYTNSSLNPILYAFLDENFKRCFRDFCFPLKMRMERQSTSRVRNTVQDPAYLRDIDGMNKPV
T1 sequence (P35372 whole entry): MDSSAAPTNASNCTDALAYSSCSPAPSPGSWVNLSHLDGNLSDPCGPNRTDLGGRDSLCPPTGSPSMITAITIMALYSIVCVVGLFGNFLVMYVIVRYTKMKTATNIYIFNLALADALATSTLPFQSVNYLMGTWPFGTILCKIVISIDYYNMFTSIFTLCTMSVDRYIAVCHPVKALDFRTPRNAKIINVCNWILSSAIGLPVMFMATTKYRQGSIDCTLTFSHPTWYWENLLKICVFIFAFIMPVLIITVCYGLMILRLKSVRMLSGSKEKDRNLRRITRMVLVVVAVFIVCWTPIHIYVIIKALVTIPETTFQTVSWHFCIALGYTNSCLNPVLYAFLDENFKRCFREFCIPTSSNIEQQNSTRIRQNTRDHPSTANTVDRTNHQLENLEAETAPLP
T3 sequence (P41143 whole entry): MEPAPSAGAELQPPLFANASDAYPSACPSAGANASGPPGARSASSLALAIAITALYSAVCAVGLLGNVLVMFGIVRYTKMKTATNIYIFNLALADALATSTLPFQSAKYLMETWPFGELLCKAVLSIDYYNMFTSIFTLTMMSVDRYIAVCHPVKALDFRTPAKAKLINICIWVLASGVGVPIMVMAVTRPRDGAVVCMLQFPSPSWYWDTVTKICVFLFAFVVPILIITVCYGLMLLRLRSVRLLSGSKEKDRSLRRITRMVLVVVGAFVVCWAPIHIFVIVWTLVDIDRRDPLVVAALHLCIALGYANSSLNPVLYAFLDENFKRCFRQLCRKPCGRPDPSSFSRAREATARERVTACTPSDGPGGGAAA

Row | SMILES | Emax (Mu-type opioid receptor [1]) | Imax (Mu-type opioid receptor [2]) | Emax [3] | Imax [4] | Imax [5] | Ratio Ki (Homo sapiens [6]) | Ratio Ki (Homo sapiens [7]) | Ki [8] | IC50 [9] | Ki (Mu-type opioid receptor [10]) | Ratio Ki (Homo sapiens [11]) | IC50 (Mu-type opioid receptor [12]) | IC50 [13] | Emax [14] | Ki [15]
1 | Cc1cc(O)cc(C)c1C[C@@H](C(=O)N1Cc2ccccc2C[C@H]1C(=O)NCCC(=O)OC1=C2O[C@H]3[C@@H](O)C=C[C@H]4[C@H]5CC(C=C1)C2[C@]43CCN5C)N(C)C (stereo partly drawn) | 14% | 69% | 41% | inactive | 120% | – | – | – | – | – | – | – | – | – | –
2 | Cc1cc(O)cc(C)c1C[C@@H](C(=O)N1Cc2ccccc2C[C@H]1C(=O)NCCC(=O)O)N(C)C | – | – | – | – | – | > 2.2 | – | – | – | – | – | – | – | – | –
3 | Cc1cc(O)cc(C)c1C[C@@H](C(=O)N1Cc2ccccc2C[C@H]1C(=O)O)N(C)C | – | – | – | – | – | > 4.3 | > 3740 | – | – | – | – | – | – | – | –
4 | Cc1cc(O)cc(C)c1C[C@@H](C(=O)N1Cc2ccccc2C[C@H]1C(=O)OC1=C2O[C@H]3[C@@H](O)C=C[C@H]4[C@H]5CC(C=C1)C2[C@]43CCN5C)N(C)C (stereo partly drawn) | 0.43% | 97% | 2.6% | 99% | 120% | 11 | 7.5 | 12 nM | 1.7 nM | 1.1 nM | 1.5 | 13 nM | 3100 nM | -4.9% | 1.6 nM

Source: ChEMBL document CHEMBL1667791, “Opioid bifunctional ligands from morphine and the opioid pharmacophore Dmt-Tic” (Eur J Med Chem, 2011)
